The structures appear in SMILES notation. Square brackets hold non-standard residues; d marks the D form. Peptide text beside a SMILES is read from it. Sar = CNCC(=O)O

The results in this text go back to ChEMBL document CHEMBL1123016, “Synthesis and biological activities of analogues of angiotensins II and III containing O-methyltyrosine and D-tryptophan” (J Med Chem, 1985).

The species named for assay [1] is Rattus norvegicus. As to the kind of experiment: Compound was tested for agonist activity in rat isolated uterus assay. It counts as functional. The method, boiled down:
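Uteri from diethylstilbestrol-primed female Sprague-Dawley rats (150-250 g). Peptides were stored lyophilized at -20 °C, with 1 mg/mL stock solutions made weekly and assay dilutions made daily. Tissue was challenged every 12 min. Agonist activity is expressed relative to ANG II = 100%, as mean ± SEM with the number of animals.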

For assay [2], the species on record is Rattus norvegicus. As to the kind of experiment: Compound was tested for antagonist activity in rat isolated uterus assay; pA2 is the negative logarithm of the concentration of antagonist that reduces the response to an ED50 dose of angiotensin II to the response to half the ED50 dose. It is filed as functional. The following applies: read-out: pA2 (converted). The procedure, abridged:
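Isolated uterus from diethylstilbestrol-primed female Sprague-Dawley rats (150-250 g), challenged every 12 min. Antagonist was given 2 min before an ED50 dose of ANG II. Where antagonism appeared non-competitive, each tissue received a single "pA2 dose" and the ANG II response was measured after 2 min (mean of four determinations). Otherwise values are mean ± SEM (number of animals).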

`CC[C@H](C)[C@H](NC(=O)[C@H](Cc1ccc(OC)cc1)NC(=O)[C@@H](NC(=O)[C@H](CCCN=C(N)N)NC(=O)CNC)C(C)C)C(=O)N[C@@H](Cc1c[nH]cn1)C(=O)N1CCC[C@H]1C(=O)N[C@@H](Cc1ccccc1)C(=O)O` yielded an Activity in the assay filed under Rattus norvegicus [1] of less than 0.1%. Moreover, the Kb in the assay filed under Rattus norvegicus [2] was 0.00794 µM.
As to `CC[C@H](C)[C@H](NC(=O)[C@@H]1CCCN1C(=O)[C@H](Cc1c[nH]cn1)NC(=O)[C@@H](NC(=O)[C@H](Cc1ccc(OC)cc1)NC(=O)[C@@H](NC(=O)[C@H](CCCN=C(N)N)NC(=O)CNC)C(C)C)[C@@H](C)CC)C(=O)O`, the Activity in the assay listed under Rattus norvegicus [1] was less than 0.1%. In addition, the Kb in the assay filed under Rattus norvegicus [2] was 0.0631 µM.
For the compound `CC[C@H](C)[C@H](NC(=O)[C@@H]1CCCN1C(=O)[C@H](Cc1c[nH]cn1)NC(=O)[C@@H](NC(=O)[C@H](Cc1ccc(OC)cc1)NC(=O)[C@@H](NC(=O)[C@@H](N)CCCN=C(N)N)C(C)C)[C@@H](C)CC)C(=O)O`, the Activity in the assay filed under Rattus norvegicus [1] is listed as less than 0.1%. In the assay filed under Rattus norvegicus [2], the Kb is more than 1 µM.
`CC[C@H](C)[C@H](NC(=O)[C@H](Cc1ccc(O)cc1)NC(=O)[C@@H](NC(=O)[C@@H](N)CCCN=C(N)N)C(C)C)C(=O)N[C@@H](Cc1c[nH]cn1)C(=O)N1CCC[C@H]1C(=O)N[C@@H](Cc1c[nH]c2ccccc12)C(=O)O` came in with an Activity in the assay listed under Rattus norvegicus [1] of less than 0.1%. For the same compound, the Kb in the assay listed under Rattus norvegicus [2] was 0.2 µM.
Turning to `CC[C@H](C)[C@H](NC(=O)[C@H](Cc1ccc(OC)cc1)NC(=O)[C@@H](NC(=O)[C@@H](N)CCCN=C(N)N)C(C)C)C(=O)N[C@@H](Cc1c[nH]cn1)C(=O)N1CCC[C@H]1C(=O)N[C@@H](Cc1c[nH]c2ccccc12)C(=O)O`, in the assay listed under Rattus norvegicus [1], the Activity was less than 0.1%. In addition, the Kb in the assay filed under Rattus norvegicus [2] was more than 1 µM.
In the case of `CC[C@H](C)[C@H](NC(=O)[C@H](Cc1ccc(O)cc1)NC(=O)[C@@H](NC(=O)[C@H](CCCN=C(N)N)NC(=O)CNC)C(C)C)C(=O)N[C@@H](Cc1c[nH]cn1)C(=O)N1CCC[C@H]1C(=O)N[C@@H](Cc1c[nH]c2ccccc12)C(=O)O`, the Activity in the assay filed under Rattus norvegicus [1] is less than 0.1%. In the assay filed under Rattus norvegicus [2], the Kb was 0.02 µM.
With `CC[C@H](C)[C@H](NC(=O)[C@@H]1CCCN1C(=O)[C@H](Cc1c[nH]cn1)NC(=O)[C@@H](NC(=O)[C@H](Cc1c[nH]c2ccccc12)NC(=O)[C@@H](NC(=O)[C@@H](N)CCCN=C(N)N)C(C)C)[C@@H](C)CC)C(=O)O` (H-RVWIHPI-OH), the Activity in the assay filed under Rattus norvegicus [1] is listed as less than 0.1%. The Kb in the assay listed under Rattus norvegicus [2] was more than 1 µM.
In the same order, the values of `CC[C@H](C)[C@H](NC(=O)[C@H](Cc1c[nH]c2ccccc12)NC(=O)[C@@H](NC(=O)[C@H](CCCN=C(N)N)NC(=O)CNC)C(C)C)C(=O)N[C@@H](Cc1c[nH]cn1)C(=O)N1CCC[C@H]1C(=O)N[C@@H](Cc1ccccc1)C(=O)O` (H-[Sar]RVWIHPF-OH) are less than 0.1% and more than 1 µM.
The compound `CC[C@H](C)[C@H](NC(=O)[C@@H]1CCCN1C(=O)[C@H](Cc1c[nH]cn1)NC(=O)[C@@H](NC(=O)[C@H](Cc1ccc(O)cc1)NC(=O)[C@@H](NC(=O)[C@H](CCCN=C(N)N)NC(=O)CNC)C(C)C)[C@@H](C)CC)C(=O)O` yielded an Activity in the assay listed under Rattus norvegicus [1] of less than 0.1%. The Kb in the assay listed under Rattus norvegicus [2] was 0.002 µM.
In the case of `CC[C@H](C)[C@H](NC(=O)[C@H](Cc1c[nH]c2ccccc12)NC(=O)[C@@H](NC(=O)[C@@H](N)CCCN=C(N)N)C(C)C)C(=O)N[C@@H](Cc1c[nH]cn1)C(=O)N1CCC[C@H]1C(=O)N[C@@H](Cc1ccccc1)C(=O)O` (H-RVWIHPF-OH), the Activity in the assay filed under Rattus norvegicus [1] is less than 0.1%. Further, in the assay listed under Rattus norvegicus [2], the Kb was more than 1 µM.
Consider `CC[C@H](C)[C@H](NC(=O)[C@H](Cc1ccc(OC)cc1)NC(=O)[C@@H](NC(=O)[C@@H](N)CCCN=C(N)N)C(C)C)C(=O)N[C@@H](Cc1c[nH]cn1)C(=O)N1CCC[C@H]1C(=O)N[C@@H](Cc1ccccc1)C(=O)O`, for which the Activity in the assay filed under Rattus norvegicus [1] is listed as less than 0.1%. Further, in the assay listed under Rattus norvegicus [2], the Kb is more than 1 µM.
As for `CC[C@H](C)[C@H](NC(=O)[C@H](Cc1ccc(OC)cc1)NC(=O)[C@@H](NC(=O)[C@H](CCCN=C(N)N)NC(=O)CNC)C(C)C)C(=O)N[C@@H](Cc1c[nH]cn1)C(=O)N1CCC[C@H]1C(=O)N[C@@H](Cc1c[nH]c2ccccc12)C(=O)O`, the Activity in the assay listed under Rattus norvegicus [1] is less than 0.1%. The Kb in the assay listed under Rattus norvegicus [2] was 0.0794 µM.
